# Calls of active or inactive are those of the source. No cut-off for these calls is given here.
# Assays:
# [1] = biological target: T1, Sodium-dependent noradrenaline transporter (Homo sapiens, UniProt P23975); test: Inhibition of [3H]norepinephrine uptake at human NET expressed in HEK293 cells at 10 uM after 15 to 20 mins by microbeta scintillation counting method; format: cell-based
# Method in brief: (§1)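 HEK-293 cells transfected with the human transporter (DAT or NET) were given the radiolabeled substrate, [³H]-DA for DAT or [³H]-NE for NET, at 20 nM in the assay. Uptake was measured by liquid scintillation counting. Reference inhibitors were venlafaxine HCl, bupropion and GBR12909. Single-concentration lines are percent reuptake inhibition at the stated concentration.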
# [2] = biological target: T2, Sodium-dependent serotonin transporter (Homo sapiens, UniProt P31645); conditions: HEK293, at 1 µM
# Target sequence in this assay (P31645 whole entry, looked up): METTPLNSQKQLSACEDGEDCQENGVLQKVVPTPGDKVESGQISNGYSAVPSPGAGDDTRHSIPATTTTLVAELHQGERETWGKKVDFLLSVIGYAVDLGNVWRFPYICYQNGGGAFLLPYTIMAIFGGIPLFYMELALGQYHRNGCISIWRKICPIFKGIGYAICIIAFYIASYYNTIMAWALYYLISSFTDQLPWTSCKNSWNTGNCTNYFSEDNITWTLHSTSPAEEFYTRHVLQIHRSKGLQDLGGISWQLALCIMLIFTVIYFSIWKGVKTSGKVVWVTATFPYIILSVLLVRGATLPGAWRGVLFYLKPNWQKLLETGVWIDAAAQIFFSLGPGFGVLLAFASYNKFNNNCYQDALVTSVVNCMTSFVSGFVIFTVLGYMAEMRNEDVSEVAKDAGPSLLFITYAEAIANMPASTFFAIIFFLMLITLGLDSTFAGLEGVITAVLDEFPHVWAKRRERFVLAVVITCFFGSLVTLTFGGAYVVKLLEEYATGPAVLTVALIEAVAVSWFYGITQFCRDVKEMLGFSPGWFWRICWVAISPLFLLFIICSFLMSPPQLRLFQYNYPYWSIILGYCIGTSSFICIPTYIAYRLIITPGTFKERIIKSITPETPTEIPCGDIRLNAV
# [3] = biological target: T3, Sodium-dependent dopamine transporter (Homo sapiens, UniProt Q01959); test: Inhibition of [3H]dopamine uptake at human DAT expressed in HEK293 cells at 1 uM after 15 to 20 mins by microbeta scintillation counting method; format: cell-based; method in brief: as §1
# T3 sequence (Q01959 whole entry): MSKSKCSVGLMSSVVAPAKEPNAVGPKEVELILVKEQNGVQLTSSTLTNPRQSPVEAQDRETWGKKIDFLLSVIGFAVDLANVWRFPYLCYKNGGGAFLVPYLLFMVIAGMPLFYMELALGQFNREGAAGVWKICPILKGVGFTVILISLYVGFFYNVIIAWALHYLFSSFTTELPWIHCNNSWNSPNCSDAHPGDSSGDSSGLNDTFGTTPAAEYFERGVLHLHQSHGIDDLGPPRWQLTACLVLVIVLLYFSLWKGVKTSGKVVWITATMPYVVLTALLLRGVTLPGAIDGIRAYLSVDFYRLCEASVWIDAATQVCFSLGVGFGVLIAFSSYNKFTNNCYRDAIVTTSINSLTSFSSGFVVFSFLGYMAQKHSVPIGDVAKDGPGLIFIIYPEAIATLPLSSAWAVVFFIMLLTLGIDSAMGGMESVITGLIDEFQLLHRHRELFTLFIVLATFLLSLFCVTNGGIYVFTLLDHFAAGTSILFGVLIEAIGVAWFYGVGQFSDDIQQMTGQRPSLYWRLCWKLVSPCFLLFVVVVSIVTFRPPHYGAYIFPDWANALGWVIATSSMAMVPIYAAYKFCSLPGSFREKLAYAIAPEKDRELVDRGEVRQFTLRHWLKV
# [4] = biological target: T1, Sodium-dependent noradrenaline transporter; test: Inhibition of [3H]norepinephrine uptake at human NET expressed in HEK293 cells after 15 to 20 mins by microbeta scintillation counting method; format: cell-based
# Method in brief: as §1, with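 “counting.” for “counting. Reference inhibitors were venlafaxine HCl, bupropion and GBR12909.”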
# [5] = biological target: T2, Sodium-dependent serotonin transporter; test: Inhibition of [3H]serotonin uptake at human SERT expressed in HEK293 cells after 15 to 20 mins by microbeta scintillation counting method; format: cell-based
# Target sequence in this assay (P31645 whole entry): as the sequence (P31645 whole entry, looked up) above
# [6] = biological target: T2, Sodium-dependent serotonin transporter; test: Inhibition of [3H]serotonin uptake at SERT (unknown origin)
# Method in brief: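 Human serotonin transporter (hSERT) expressed by transfection in HEK-293 cells. [³H]-5-HT at 20 nM, with uptake radioactivity counted by liquid scintillation. Percent reuptake inhibition measured at 1 µM and 10 µM, plus IC50 determination.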
# Target sequence in this assay (P31645 whole entry): as the sequence (P31645 whole entry, looked up) above
# [7] = biological target: T3, Sodium-dependent dopamine transporter; test: Inhibition of [3H]dopamine uptake at DAT (unknown origin)
# Method in brief: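 HEK-293 cells transfected with human dopamine transporter (hDAT). Uptake of [³H]-DA at 20 nM, measured by liquid scintillation counting. Test compounds screened as % reuptake inhibition at 1 µM and 10 µM, and IC50 values determined.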
# [8] = biological target: T1, Sodium-dependent noradrenaline transporter; conditions: HEK293, 1 uM
# [9] = biological target: T1, Sodium-dependent noradrenaline transporter; test: Inhibition of [3H]norepinephrine uptake at NET (unknown origin)
# Method in brief: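 HEK-293 cells transfected with human norepinephrine transporter (hNET). [³H]-NE at 20 nM as substrate, with uptake read by liquid scintillation counting. Reuptake inhibition recorded at 1 µM and 10 µM test compound, and IC50 derived.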
# [10] = biological target: T3, Sodium-dependent dopamine transporter; test: Inhibition of [3H]dopamine uptake at human DAT expressed in HEK293 cells after 15 to 20 mins by microbeta scintillation counting method; format: cell-based; method in brief: as §1
# T1 sequence (P23975 whole entry): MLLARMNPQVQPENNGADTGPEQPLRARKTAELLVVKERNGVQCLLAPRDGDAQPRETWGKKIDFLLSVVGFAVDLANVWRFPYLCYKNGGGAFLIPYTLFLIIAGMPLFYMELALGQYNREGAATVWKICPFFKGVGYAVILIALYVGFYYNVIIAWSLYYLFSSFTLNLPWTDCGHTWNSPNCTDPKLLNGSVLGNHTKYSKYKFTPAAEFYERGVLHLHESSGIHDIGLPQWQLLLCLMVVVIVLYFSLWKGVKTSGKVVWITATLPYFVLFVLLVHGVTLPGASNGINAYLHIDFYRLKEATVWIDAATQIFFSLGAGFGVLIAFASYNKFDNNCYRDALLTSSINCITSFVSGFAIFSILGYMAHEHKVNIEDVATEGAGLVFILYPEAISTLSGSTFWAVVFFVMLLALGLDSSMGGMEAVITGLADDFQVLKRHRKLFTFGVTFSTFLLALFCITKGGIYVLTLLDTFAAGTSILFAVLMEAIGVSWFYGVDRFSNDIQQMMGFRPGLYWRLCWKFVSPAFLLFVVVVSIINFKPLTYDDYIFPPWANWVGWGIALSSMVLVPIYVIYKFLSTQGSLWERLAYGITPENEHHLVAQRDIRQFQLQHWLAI
SMILES,inhibition [1] [%],inhibition [2] [%],inhibition [3],IC50 [5] [nM],also measured
Clc1cccc(N2CCN(CCCOc3ccc4ccccc4c3)CC2)c1Cl,45,37.5,–,–,–
c1ccc(CC2CCN(CCOc3ccc4ccccc4c3)CC2)cc1,–,12.1,inactive,–,–
Fc1ccc(N2CCN(CCCOc3ccc4ccccc4c3)CC2)cc1,23.3,45.4,–,–,–
FC(F)(F)c1ccc(N2CCN(CCCCOc3ccc4ccccc4c3)CC2)cc1,68.3,59.2,–,680,IC50 [4]: 20500 nM
Clc1ccc(N2CCN(CCCCOc3ccc4ccccc4c3)CC2)cc1,69.3,49,–,–,–
Brc1ccc(N2CCN(CCCOc3ccc4ccccc4c3)CC2)cc1,80,54.9,–,830,IC50 [4]: 2850 nM
Clc1cccc(N2CCN(CCOc3ccc4ccccc4c3)CC2)c1,83.1,85.3,inactive,1860,IC50 [4]: 5830 nM
Cc1cccc(C)c1N1CCN(CCCCOc2ccc3ccccc3c2)CC1,74.4,38.3,–,–,–
c1ccc(N2CCN(CCCCOc3ccc4ccccc4c3)CC2)cc1,86.4,41.2,–,–,–
O=C(NCCCN1CCC(Cc2ccccc2)CC1)c1ccc2ccccc2c1,–,–,–,–,IC50 [6]: 100 nM; IC50 [7]: > 10000 nM
c1ccc(N2CCN(CCOc3ccc4ccccc4c3)CC2)nc1,66,54,inactive,1080,IC50 [4]: 23800 nM
c1cnc(N2CCN(CCCOc3ccc4ccccc4c3)CC2)nc1,47.3,23.8,–,–,–
Fc1cccc(F)c1N1CCN(CCCn2nnnc2C(c2ccccc2)c2ccccc2)CC1,–,–,–,> 10000,–
COc1ccc(C(CN(C)C)C2(O)CCCCC2)cc1 (stereo unspecified),–,–,–,–,inhibition [8]: 52.6%
c1ccc(CC2CCN(CCCOc3ccc4ccccc4c3)CC2)cc1,92.2,51,–,990,IC50 [4]: 2540 nM
Cc1cccc(C)c1N1CCN(CCOc2ccc3ccccc3c2)CC1,74.9,24.6,19%,–,–
c1cnc(N2CCN(CCCCOc3ccc4ccccc4c3)CC2)nc1,31,32,–,–,–
c1cnc(N2CCN(CCOc3ccc4ccccc4c3)CC2)nc1,–,57,inactive,–,–
c1ccc(N2CCN(CCOc3ccc4ccccc4c3)CC2)cc1,28,7.2,9%,–,–
Brc1ccc(N2CCN(CCCCOc3ccc4ccccc4c3)CC2)cc1,66.3,66.3,–,10700,IC50 [4]: 25900 nM
c1ccc(N2CCN(CCCOc3ccc4ccccc4c3)CC2)nc1,68.7,46.2,–,–,–
Fc1ccc(C(OCCN2CCN(c3ccccn3)CC2)c2ccc(F)cc2)cc1,–,–,–,570,–

SMILES,inhibition [1] [%],inhibition [2] [%],inhibition [3],IC50 [5] [nM],also measured
Cc1cccc(C)c1N1CCN(CCCOc2ccc3ccccc3c2)CC1,86.5,35.1,–,–,–
Clc1cccc(N2CCN(CCCCOc3ccc4ccccc4c3)CC2)c1,63.7,27.5,–,–,–
c1ccc(CC2CCN(CCCCOc3ccc4ccccc4c3)CC2)cc1,80.7,31.9,–,–,–
c1ccc(C2CCN(CCCn3nnnc3C(c3ccccc3)c3ccccc3)CC2)cc1,–,–,–,–,IC50 [9]: 510 nM; IC50 [6]: > 10000 nM; IC50 [7]: 90 nM
COc1ccccc1N1CCN(CCCOc2ccc3ccccc3c2)CC1,85.3,56.4,–,1040,IC50 [4]: 1200 nM
COc1ccccc1N1CCN(CCCCOc2ccc3ccccc3c2)CC1,68,51.3,–,5160,IC50 [4]: 29700 nM
CC(NC(C)(C)C)C(=O)c1cccc(Cl)c1 (stereo unspecified),61.5,–,78.3%,–,–
Clc1ccc(N2CCN(CCCCOc3ccc4ccccc4c3)CC2)c(Cl)c1,67.7,51,–,4320,IC50 [4]: 9740 nM
Clc1cccc(N2CCN(CCCCOc3ccc4ccccc4c3)CC2)c1Cl,60.7,36.8,–,–,–
c1ccc(N2CCN(CCCOc3ccc4ccccc4c3)CC2)cc1,79.6,27,–,–,–
Clc1cccc(N2CCN(CCOc3ccc4ccccc4c3)CC2)c1Cl,20,26.7,inactive,–,–
COc1ccccc1N1CCN(CCOc2ccc3ccccc3c2)CC1,21,48.7,19%,–,–
Brc1ccc(N2CCN(CCOc3ccc4ccccc4c3)CC2)cc1,52.8,9,19%,–,–
O=C(NCCCN1CCN(c2cccc(Cl)c2Cl)CC1)c1ccc2ccccc2c1,–,–,–,–,IC50 [10]: > 10000 nM
Fc1ccc(N2CCN(CCCCOc3ccc4ccccc4c3)CC2)cc1,74.3,71,–,3150,IC50 [4]: 3710 nM
Fc1ccc(N2CCN(CCOc3ccc4ccccc4c3)CC2)cc1,80.8,60.5,35.6%,2800,IC50 [4]: 5130 nM
Clc1ccc(N2CCN(CCOc3ccc4ccccc4c3)CC2)cc1,28,20.1,2%,–,–
c1ccc(N2CCN(CCCCOc3ccc4ccccc4c3)CC2)nc1,59,45.3,–,–,–
Clc1ccc(N2CCN(CCCOc3ccc4ccccc4c3)CC2)cc1,25.7,28.4,–,–,–
FC(F)(F)c1ccc(N2CCN(CCOc3ccc4ccccc4c3)CC2)cc1,23.1,8.2,31.3%,–,–
Clc1ccc(N2CCN(CCOc3ccc4ccccc4c3)CC2)c(Cl)c1,47.3,61.4,48.5%,–,–
